According to ChEMBL document CHEMBL3271988, “Nitrogen analogues of 1,4-benzoquinones. Activities against the ascitic sarcoma 180 of mice” (J Med Chem, 1978):
Calls of active or inactive are those of the source. The calls are words filed in the database; no cut-off is given here.

Tests used:
Sarcoma-180 [1] = assay: Antitumor activity against mouse Sarcoma 180 cells allografted in Swiss mouse assessed as survival time at 90 mg/kg, ip three doses were given at 24 hrs interval starting 24 hrs after allograft injection relative to control; type: functional; conditions: route intraperitoneal
In short: (§1)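 Swiss mice inoculated ip with 10^6 ascitic sarcoma 180 cells. Compound given ip daily ×3 at 24-h intervals, starting 24 h after inoculation. Controls received isotonic saline on the same schedule; 6 mice per group. Mice alive at 60 days counted as 60 days in mean survival (±SD).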

Sarcoma-180 [2] = assay: Antitumor activity against mouse Sarcoma 180 cells allografted in Swiss mouse at 90 mg/kg, ip three doses were given at 24 hrs interval starting 24 hrs after allograft injection relative to control; type: functional; conditions: route intraperitoneal
In short: (§2)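 Swiss mice given 10^6 ascitic sarcoma 180 cells ip; three ip doses at 24-h intervals starting 24 h later; controls received isotonic salt solution on the same schedule. […] Cures = alive without cancer cells at 60 days.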

[3] = Acute toxicity in single ip dosed Swiss mouse assessed as death up to 5 days; type: organism-based; conditions: in vivo
In short: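 Male Swiss mice given one ip dose. LD50 taken as the single dose killing 50% of animals within 5 days.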

Sarcoma-180 [4] = assay: Antitumor activity against mouse Sarcoma 180 cells allografted in Swiss mouse assessed as survival at 90 mg/kg, ip three doses were given at 24 hrs interval starting 24 hrs after allograft injection measured after 5 days; type: functional, organism-based; set-up: dose 90 mg/kg
In short: (§3)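 Swiss mice were injected ip with 10^6 ascitic sarcoma 180 cells. Three daily ip doses followed, the first 24 h after cell injection. The read-out was the number of mice surviving at 5 days, out of 6 treated.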

Sarcoma-180 [5] = assay: Antitumor activity against mouse Sarcoma 180 cells allografted in Swiss mouse assessed as weight gain at 90 mg/kg, ip three doses were given at 24 hrs interval starting 24 hrs after allograft injection measured after 3 days relative to control; type: functional; conditions: route intraperitoneal
In short: (§4)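 Ascitic sarcoma 180 model in Swiss mice: 10^6 cells ip, then three ip doses at 24-h intervals beginning 24 h later. Mice were weighed 1 day after cell injection and again 3 days later (24 h after the third dose). Percent weight gain of treated mice was compared with saline-treated controls on the same schedule.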

[6] = Redox potential of the compound in alcohol-water solution; conditions: buffer
Sarcoma-180 [7] = assay: Antitumor activity against mouse Sarcoma 180 cells allografted in Swiss mouse assessed as survival time at 8 mg/kg, ip three doses were given at 24 hrs interval starting 24 hrs after allograft injection relative to control; type: functional; conditions: route intraperitoneal; in short: as §1
Sarcoma-180 [8] = assay: Antitumor activity against mouse Sarcoma 180 cells allografted in Swiss mouse at 8 mg/kg, ip three doses were given at 24 hrs interval starting 24 hrs after allograft injection relative to control; type: functional; conditions: route intraperitoneal; in short: as §2
[9] = Half life of the compound in water at pH 7 at 25 degC by spectrophotometry; type: physicochemical
In short: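 Compound dissolved in absolute ethanol, then diluted into 0.01 M Tris buffer brought to pH 7 with HCl, 25 °C. Absorbance at λmax followed over hours or days; log absorbance vs time fitted by least squares, rate constant and half-time taken from the slope.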

Sarcoma-180 [10] = assay: Antitumor activity against mouse Sarcoma 180 cells allografted in Swiss mouse assessed as survival at 8 mg/kg, ip three doses were given at 24 hrs interval starting 24 hrs after allograft injection measured after 5 days; type: functional, organism-based; set-up: dose 8 mg/kg; in short: as §3
Sarcoma-180 [11] = assay: Antitumor activity against mouse Sarcoma 180 cells allografted in Swiss mouse assessed as weight gain at 8 mg/kg, ip three doses were given at 24 hrs interval starting 24 hrs after allograft injection measured after 3 days relative to control; type: functional; conditions: route intraperitoneal; in short: as §4
Sarcoma-180 [12] = assay: Antitumor activity against mouse Sarcoma 180 cells allografted in Swiss mouse assessed as cure at 8 mg/kg, ip three doses were given at 24 hrs interval starting 24 hrs after allograft injection measured after 60 days; type: functional, organism-based; set-up: dose 8 mg/kg
In short: (§5)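 Swiss mice given 10^6 ascitic sarcoma 180 cells ip. Starting 24 h later, three ip doses were given 24 h apart. Controls got isotonic salt solution on the same schedule. A cure was a mouse alive with no evidence of cancer cells 60 days after cell injection, reported per 6 mice.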

Sarcoma-180 [13] = assay: Antitumor activity against mouse Sarcoma 180 cells allografted in Swiss mouse assessed as survival time at 5 mg/kg, ip three doses were given at 24 hrs interval starting 24 hrs after allograft injection relative to control; type: functional; conditions: route intraperitoneal; in short: as §1
Sarcoma-180 [14] = assay: Antitumor activity against mouse Sarcoma 180 cells allografted in Swiss mouse at 5 mg/kg, ip three doses were given at 24 hrs interval starting 24 hrs after allograft injection relative to control; type: functional; conditions: route intraperitoneal
In short: (§6)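 Swiss mice received 10^6 ascitic sarcoma 180 cells ip, then three ip doses 24 h apart starting at 24 h. Controls got isotonic salt solution on the same schedule. T/C% is mean survival time of treated over controls (6 mice per group).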

Sarcoma-180 [15] = assay: Antitumor activity against mouse Sarcoma 180 cells allografted in Swiss mouse assessed as survival at 5 mg/kg, ip three doses were given at 24 hrs interval starting 24 hrs after allograft injection measured after 5 days; type: functional, organism-based; set-up: dose 5 mg/kg; in short: as §3
Sarcoma-180 [16] = assay: Antitumor activity against mouse Sarcoma 180 cells allografted in Swiss mouse assessed as weight gain at 5 mg/kg, ip three doses were given at 24 hrs interval starting 24 hrs after allograft injection measured after 3 days relative to control; type: functional; conditions: route intraperitoneal; in short: as §4
Sarcoma-180 [17] = assay: Antitumor activity against mouse Sarcoma 180 cells allografted in Swiss mouse assessed as survival time at 200 mg/kg, ip three doses were given at 24 hrs interval starting 24 hrs after allograft injection relative to control; type: functional; conditions: route intraperitoneal; in short: as §1
Sarcoma-180 [18] = assay: Antitumor activity against mouse Sarcoma 180 cells allografted in Swiss mouse at 200 mg/kg, ip three doses were given at 24 hrs interval starting 24 hrs after allograft injection relative to control; type: functional; conditions: route intraperitoneal; in short: as §6
Sarcoma-180 [19] = assay: Antitumor activity against mouse Sarcoma 180 cells allografted in Swiss mouse assessed as survival at 200 mg/kg, ip three doses were given at 24 hrs interval starting 24 hrs after allograft injection measured after 5 days; type: functional, organism-based; set-up: dose 200 mg/kg; in short: as §3
Sarcoma-180 [20] = assay: Antitumor activity against mouse Sarcoma 180 cells allografted in Swiss mouse assessed as weight gain at 200 mg/kg, ip three doses were given at 24 hrs interval starting 24 hrs after allograft injection measured after 3 days relative to control; type: functional; conditions: route intraperitoneal; in short: as §4
Sarcoma-180 [21] = assay: Antitumor activity against mouse Sarcoma 180 cells allografted in Swiss mouse assessed as survival time at 22.5 mg/kg, ip three doses were given at 24 hrs interval starting 24 hrs after allograft injection relative to control; type: functional; conditions: route intraperitoneal; in short: as §1
Sarcoma-180 [22] = assay: Antitumor activity against mouse Sarcoma 180 cells allografted in Swiss mouse at 22.5 mg/kg, ip three doses were given at 24 hrs interval starting 24 hrs after allograft injection relative to control; type: functional; conditions: route intraperitoneal; in short: as §6
Sarcoma-180 [23] = assay: Antitumor activity against mouse Sarcoma 180 cells allografted in Swiss mouse assessed as weight gain at 22.5 mg/kg, ip three doses were given at 24 hrs interval starting 24 hrs after allograft injection measured after 3 days relative to control; type: functional; conditions: route intraperitoneal; in short: as §4
Sarcoma-180 [24] = assay: Antitumor activity against mouse Sarcoma 180 cells allografted in Swiss mouse assessed as survival time at 9 mg/kg, ip three doses were given at 24 hrs interval starting 24 hrs after allograft injection relative to control; type: functional; conditions: route intraperitoneal; in short: as §1
Sarcoma-180 [25] = assay: Antitumor activity against mouse Sarcoma 180 cells allografted in Swiss mouse at 9 mg/kg, ip three doses were given at 24 hrs interval starting 24 hrs after allograft injection relative to control; type: functional; conditions: route intraperitoneal; in short: as §2
Sarcoma-180 [26] = assay: Antitumor activity against mouse Sarcoma 180 cells allografted in Swiss mouse assessed as survival at 9 mg/kg, ip three doses were given at 24 hrs interval starting 24 hrs after allograft injection measured after 5 days; type: functional, organism-based; set-up: dose 9 mg/kg; in short: as §3
Sarcoma-180 [27] = assay: Antitumor activity against mouse Sarcoma 180 cells allografted in Swiss mouse assessed as weight gain at 9 mg/kg, ip three doses were given at 24 hrs interval starting 24 hrs after allograft injection measured after 3 days relative to control; type: functional; conditions: route intraperitoneal; in short: as §4
Sarcoma-180 [28] = assay: Antitumor activity against mouse Sarcoma 180 cells allografted in Swiss mouse assessed as cure at 9 mg/kg, ip three doses were given at 24 hrs interval starting 24 hrs after allograft injection measured after 60 days; type: functional, organism-based; set-up: dose 9 mg/kg; in short: as §5

O=C1C=C/C(=N/O)C(Cl)=C1
Survival (Sarcoma-180 [1]): 39 days
T/C (Sarcoma-180 [2]): 304%
LD50 at 120 h [3]: 380 mg/kg
Activity (Sarcoma-180 [4]): Active
Activity (Sarcoma-180 [5]): -2.4%
Redox potential [6]: 0.537 V

O=C1C(Cl)=CC(=NBr)C=C1Cl
Survival (Sarcoma-180 [7]): 27.2 days
T/C (Sarcoma-180 [8]): 165%
half-life [9]: 3.7 h
LD50 at 120 h [3]: 20 mg/kg
Activity (Sarcoma-180 [10]): Active
Activity (Sarcoma-180 [11]): -5.1%
Activity (Sarcoma-180 [12]): inactive

O=C1C=CC(=NCl)C=C1
Survival (Sarcoma-180 [13]): 40.5 days
T/C (Sarcoma-180 [14]): 246%
half-life [9]: 35.3 h
LD50 at 120 h [3]: 12.5 mg/kg
Activity (Sarcoma-180 [15]): Active
Activity (Sarcoma-180 [16]): -6.9%
Redox potential [6]: 0.652 V

O=C1C=C/C(=N/O)C(I)=C1
Survival (Sarcoma-180 [17]): 23.7 days
T/C (Sarcoma-180 [18]): 171%
LD50 at 120 h [3]: 550 mg/kg
Activity (Sarcoma-180 [19]): Active
Activity (Sarcoma-180 [20]): 0%
Redox potential [6]: 0.531 V

O=C1C(Br)=CC(=NCl)C=C1Br
Survival (Sarcoma-180 [21]): 41 days
T/C (Sarcoma-180 [22]): 218%
half-life [9]: 23.3 h
LD50 at 120 h [3]: 63 mg/kg
Activity (Sarcoma-180 [23]): -25%
Redox potential [6]: 0.665 V

O=C1C(Br)=CC(=NBr)C=C1Br
Survival (Sarcoma-180 [24]): 22.8 days
T/C (Sarcoma-180 [25]): 178%
half-life [9]: 10.4 h
LD50 at 120 h [3]: 25 mg/kg
Activity (Sarcoma-180 [26]): Active
Activity (Sarcoma-180 [27]): -3%
Activity (Sarcoma-180 [28]): inactive
Redox potential [6]: 0.678 V
